Results published in ChEMBL document CHEMBL5058577, “EUbOPEN Chemogenomics Library 2 (Multiplex)” (2022).

Tested on: Fibroblast
Assay: Multiplex assay against human fibroblast
Assay type: toxicity, cell-based
Method in brief: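 Compound was added to live cells that had been stained at seeding with Hoechst33342, BioTracker Green Microtubule Cytoskeleton Dye, MitoTracker Red and Annexin V Alexa Fluor 680, and imaging followed on a CQ1 microscope at 37°C and 5% CO2. CellPathfinder machine-learning gating divided cells into Hoechst high-intensity objects or normal cells, normal cells into healthy, pyknosed or fragmented nuclei, and pyknosed cells into mitotic or apoptotic. Tubulin, mitochondrial-mass and membrane-permeability phenotypes are per cents of healthy-nucleus cells.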

[1] = 12 h, 1 µM, compound concentration 1 uM, replicate 1
[2] = 12 h, 1 µM, compound concentration 1 uM, replicate 2
[3] = 12 h, 10 µM, compound concentration 10 uM, replicate 1
[4] = 12 h, 10 µM, compound concentration 10 uM, replicate 2
[5] = 24 h, 1 µM, compound concentration 1 uM, replicate 1
[6] = 24 h, 1 µM, compound concentration 1 uM, replicate 2
[7] = 24 h, 10 µM, compound concentration 10 uM, replicate 1
[8] = 24 h, 10 µM, compound concentration 10 uM, replicate 2
[9] = 48 h, 1 µM, compound concentration 1 uM, replicate 1
[10] = 48 h, 1 µM, compound concentration 1 uM, replicate 2
[11] = 48 h, 10 µM, compound concentration 10 uM, replicate 1
[12] = 48 h, 10 µM, compound concentration 10 uM, replicate 2

CC(C)(C)c1ccc(CSc2cnn(C(C)(C)C)c(=O)c2Cl)cc1 [PYRIDABEN]
Population Apoptotic (%) [1]: 46%
Population Fragmented Nuclei (%) [1]: 15%
Population Healthy Nuclei (%) [1]: 66%
Population Hoechst High Intensity Objects (%) [1]: 1%
Population Membrane Permeable-Phenotype (%) [1]: 3%
Population Mitochondria Different-Phenotype (%) [1]: 1%
Population Mitotic Cells (%) [1]: 53%
Population Normal (%) [1]: 98%
Population Pyknosed Nuclei (%) [1]: 17%
Population Tubulin-Different-Phenotype (%) [1]: 28%
Total Cell Count [1]: 148
Population Apoptotic (%) [2]: 44%
Population Fragmented Nuclei (%) [2]: 27%
Population Healthy Nuclei (%) [2]: 47%
Population Hoechst High Intensity Objects (%) [2]: 4%
Population Membrane Permeable-Phenotype (%) [2]: 12%
Population Mitochondria Different-Phenotype (%) [2]: 7%
Population Mitotic Cells (%) [2]: 55%
Population Normal (%) [2]: 95%
Population Pyknosed Nuclei (%) [2]: 25%
Population Tubulin-Different-Phenotype (%) [2]: 57%
Total Cell Count [2]: 142
Population Apoptotic (%) [3]: 25%
Population Fragmented Nuclei (%) [3]: 11%
Population Healthy Nuclei (%) [3]: 68%
Population Hoechst High Intensity Objects (%) [3]: 4%
Population Membrane Permeable-Phenotype (%) [3]: 2%
Population Mitochondria Different-Phenotype (%) [3]: 5%
Population Mitotic Cells (%) [3]: 74%
Population Normal (%) [3]: 95%
Population Pyknosed Nuclei (%) [3]: 20%
Population Tubulin-Different-Phenotype (%) [3]: 35%
Total Cell Count [3]: 139
Population Apoptotic (%) [4]: 47%
Population Fragmented Nuclei (%) [4]: 25%
Population Healthy Nuclei (%) [4]: 49%
Population Hoechst High Intensity Objects (%) [4]: 1%
Population Membrane Permeable-Phenotype (%) [4]: 12%
Population Mitochondria Different-Phenotype (%) [4]: 4%
Population Mitotic Cells (%) [4]: 52%
Population Normal (%) [4]: 98%
Population Pyknosed Nuclei (%) [4]: 25%
Population Tubulin-Different-Phenotype (%) [4]: 54%
Total Cell Count [4]: 136
Population Apoptotic (%) [5]: 35%
Population Fragmented Nuclei (%) [5]: 17%
Population Healthy Nuclei (%) [5]: 71%
Population Hoechst High Intensity Objects (%) [5]: 0%
Population Membrane Permeable-Phenotype (%) [5]: 0%
Population Mitochondria Different-Phenotype (%) [5]: 2%
Population Mitotic Cells (%) [5]: 64%
Population Normal (%) [5]: 99%
Population Pyknosed Nuclei (%) [5]: 11%
Population Tubulin-Different-Phenotype (%) [5]: 20%
Total Cell Count [5]: 148
Population Apoptotic (%) [6]: 36%
Population Fragmented Nuclei (%) [6]: 30%
Population Healthy Nuclei (%) [6]: 48%
Population Hoechst High Intensity Objects (%) [6]: 4%
Population Membrane Permeable-Phenotype (%) [6]: 7%
Population Mitochondria Different-Phenotype (%) [6]: 8%
Population Mitotic Cells (%) [6]: 63%
Population Normal (%) [6]: 95%
Population Pyknosed Nuclei (%) [6]: 21%
Population Tubulin-Different-Phenotype (%) [6]: 50%
Population Apoptotic (%) [7]: 56%
Population Fragmented Nuclei (%) [7]: 13%
Population Healthy Nuclei (%) [7]: 62%
Population Hoechst High Intensity Objects (%) [7]: 2%
Population Membrane Permeable-Phenotype (%) [7]: 1%
Population Mitochondria Different-Phenotype (%) [7]: 7%
Population Mitotic Cells (%) [7]: 43%
Population Normal (%) [7]: 97%
Population Pyknosed Nuclei (%) [7]: 23%
Population Tubulin-Different-Phenotype (%) [7]: 40%
Total Cell Count [7]: 139
Population Apoptotic (%) [8]: 54%
Population Fragmented Nuclei (%) [8]: 28%
Population Healthy Nuclei (%) [8]: 48%
Population Hoechst High Intensity Objects (%) [8]: 0%
Population Membrane Permeable-Phenotype (%) [8]: 9%
Population Mitochondria Different-Phenotype (%) [8]: 9%
Population Mitotic Cells (%) [8]: 45%
Population Normal (%) [8]: 99%
Population Pyknosed Nuclei (%) [8]: 22%
Population Tubulin-Different-Phenotype (%) [8]: 53%
Total Cell Count [8]: 136
Population Apoptotic (%) [9]: 50%
Population Fragmented Nuclei (%) [9]: 27%
Population Healthy Nuclei (%) [9]: 62%
Population Hoechst High Intensity Objects (%) [9]: 1%
Population Membrane Permeable-Phenotype (%) [9]: 0%
Population Mitochondria Different-Phenotype (%) [9]: 4%
Population Mitotic Cells (%) [9]: 50%
Population Normal (%) [9]: 98%
Population Pyknosed Nuclei (%) [9]: 9%
Population Tubulin-Different-Phenotype (%) [9]: 28%
Total Cell Count [9]: 164
Population Apoptotic (%) [10]: 45%
Population Fragmented Nuclei (%) [10]: 43%
Population Healthy Nuclei (%) [10]: 41%
Population Hoechst High Intensity Objects (%) [10]: 4%
Population Membrane Permeable-Phenotype (%) [10]: 6%
Population Mitochondria Different-Phenotype (%) [10]: 15%
Population Mitotic Cells (%) [10]: 54%
Population Normal (%) [10]: 95%
Population Pyknosed Nuclei (%) [10]: 15%
Population Tubulin-Different-Phenotype (%) [10]: 63%
Total Cell Count [10]: 153
Population Apoptotic (%) [11]: 72%
Population Fragmented Nuclei (%) [11]: 19%
Population Healthy Nuclei (%) [11]: 62%
Population Hoechst High Intensity Objects (%) [11]: 4%
Population Membrane Permeable-Phenotype (%) [11]: 0%
Population Mitochondria Different-Phenotype (%) [11]: 8%
Population Mitotic Cells (%) [11]: 28%
Population Normal (%) [11]: 95%
Population Pyknosed Nuclei (%) [11]: 18%
Population Tubulin-Different-Phenotype (%) [11]: 49%
Total Cell Count [11]: 143
Population Apoptotic (%) [12]: 63%
Population Fragmented Nuclei (%) [12]: 36%
Population Healthy Nuclei (%) [12]: 48%
Population Hoechst High Intensity Objects (%) [12]: 5%
Population Membrane Permeable-Phenotype (%) [12]: 8%
Population Mitochondria Different-Phenotype (%) [12]: 10%
Population Mitotic Cells (%) [12]: 36%
Population Normal (%) [12]: 94%
Population Pyknosed Nuclei (%) [12]: 15%
Population Tubulin-Different-Phenotype (%) [12]: 58%
Total Cell Count [12]: 131
